UHRF1 MBD2 ctr = UHRF1 methyl-DNA binding inhibition; UHRF1 binding to methylated oligo, TR-FRET; Q96T88; inhibition, % at 4.4 µM; hit rate 0.75% among 370,000; in the data active means inhibition above about 21%;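 further: UHRF1 SRA domain binding a hemimethylated CpG hairpin DNA probe; 0% = median of test compound wells and 100% = reference inhibitor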
LEDGF integ inh = blocks HIV-1 LEDGF/p75-dependent DNA integration | TR-FRET IN-LEDGF/p75 DNA integration, Eu/Cy5 | inhibition, % at 3.7 µM | hit rate 0.64% among 370,000 | AID 743269;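 active means inhibition above the screen-wide mean plus 3 SD, cut at about 13% in these data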;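 further: signal is the Cy5 over europium emission ratio at 671 and 618 nm; 0% = plate median of compound wells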
CSN inh = CSN deneddylation inhibition. hit rate 0.38% among 360,000. Q92905. Purified CSN, SCF-Nedd8-OG deneddylation, fluorescence polarization. inhibition, % at 12.5 µM;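 active means pattern-corrected inhibition above about 35%, with an unprinted fluorescence ratio check between 0.5 and 1.5, limit read from the data, passing the limit was not always enough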;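 further: 0% = enzyme with substrate and 100% = substrate without enzyme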
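Schedule: reaction 90 min, room temperature / Assay system: HEK293T-derived human Csn5 enzyme / Input: Csn5 at 0.24 nM final / Measure: inhibition of Csn5 cleavage, % / Control set: substrate-only high control, full reaction low control / Technique: fluorescence polarization of the substrate / Buffer or medium: Tris/NaCl/DTT buffer, pH 7.5 / Reagent: SCFSkp2-Nedd8OG substrate at 10 nM final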
MBD2 DNA inh = inhibitors of human MBD2 binding to methylated oligonucleotide; Q9UBB5; inhibition, % at 4.4 µM; hit rate 0.31% among 370,000; TR-FRET; in the data active means inhibition above about 13%
Target sequence (Q9UBB5 whole entry, looked up): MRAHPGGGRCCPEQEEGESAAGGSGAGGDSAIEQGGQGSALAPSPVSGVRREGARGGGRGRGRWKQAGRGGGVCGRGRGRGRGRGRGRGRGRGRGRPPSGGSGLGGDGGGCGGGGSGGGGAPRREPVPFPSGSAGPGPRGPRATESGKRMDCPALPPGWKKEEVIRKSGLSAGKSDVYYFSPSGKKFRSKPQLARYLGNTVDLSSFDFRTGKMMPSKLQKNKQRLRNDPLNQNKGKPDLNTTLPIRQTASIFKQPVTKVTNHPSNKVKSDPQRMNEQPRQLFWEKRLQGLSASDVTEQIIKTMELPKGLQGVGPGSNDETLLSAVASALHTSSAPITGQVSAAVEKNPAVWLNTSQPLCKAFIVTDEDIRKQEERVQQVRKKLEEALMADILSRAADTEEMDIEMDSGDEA
ATG4B inhibitor = inhibitors of human ATG4B cysteine protease; ATG4B cleavage of LC3-PLA2, NBD-HPC fluorescence, 1 h; inhibition, % at 8.33 µM; hit rate 0.51% among 340,000; in the data active means inhibition above about 40%
rCAG RNA binder = binds r(CAG) RNA repeats | r(CAG) RNA repeat, TO-PRO-1 dye displacement fluorescence | inhibition, % at 3 µM | hit rate 1.3% among 370,000 | AID 651821;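 active means inhibition above the plate cutoff, the mean of all test compounds on that plate plus 3 SD, cut at about 35% in these data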;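 further: 0% = DMSO alone and 100% = 100 µM mitoxantrone as full dye displacement; higher means more dye released from RNA so lower well fluorescence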
IN multimer act = counter-screen for LEDGF/p75 integration inhibitors: HIV-1 integrase multimerization activators | shares compounds with LEDGF integ inh | TR-FRET HIV-1 integrase multimerization, biochemical | activation, % at 7.7 µM | hit rate 17% among 2,000 | AID 1053131; in the data active means activation above about 8.9%
TRFRET interf = TR-FRET optical interference, LEDGF/p75 integration counter-screen; AID 1053135; TR-FRET optical interference counterscreen, HIV-1 IN multimerization; 2,000 tested, under 10 active; inhibition, % at 7.7 µM; shares compounds with LEDGF integ inh;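 active means inhibition above the mean over all tested compounds plus 3 SD, which no compound reached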;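 further: 0% = integrase with antibodies and DMSO and 100% = antibodies without integrase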
LEDGF integ conf = LEDGF/p75-dependent HIV-1 integration inhibition, confirmation. hit rate 36% among 2,000. inhibition, % at 3.7 µM. TR-FRET LEDGF/p75-dependent HIV-1 integration, biochemical. shares compounds with LEDGF integ inh; in the data active means inhibition above about 14%
* = called active by the depositor; nt = no result shown. Rows were chosen to be rich in hits. Some 3.1% of all compounds tested hit in one or more screens of this group.

SMILES	UHRF1 MBD2 ctr	LEDGF integ inh	CSN inh	MBD2 DNA inh	ATG4B inhibitor	rCAG RNA binder	IN multimer act	TRFRET interf	LEDGF integ conf
CC(C=CC(O)=C1C(=O)CNC1=O)=C[C@@H](C)C1OC2(C)OC(C(=O)C3O[C@@]32C)C1C (stereo partly specified)	-7	22*	-2	-7	nt	8	5	-23	12
CCOc1ccc(-n2c(SC/C=C/c3ccccc3)nnc2-c2ccco2)cc1	-1	-1	nt	2	nt	2	nt	nt	nt
CCN1CCN(C(c2ccccc2)c2nnnn2Cc2ccc3c(c2)OCO3)CC1 (stereo unspecified)	3	25*	0	3	1	-4	-1	6	3
Cc1cc(C)nc(NS(=O)(=O)c2ccc(NC(=S)NC(=O)c3cccnc3)cc2)n1	2	-2	-10	1	4	0	nt	nt	nt
COc1cc(NC(=O)CN2CCCCCC2)cc(OC)c1	-1	19*	6	0	-2	-2	1	-2	-11
O=C1[C@@H]2Cc3c([nH]c4ccccc34)CN2C(=O)CN1CCCCCO	0	96*	0	-2	-3	-1	0	-1	-5
O=C(NCc1ccc(OC(F)(F)F)cc1)c1cccc2c1C(=O)c1ccc(N3CCCCC3)cc1S2(=O)=O	0	0	-72	5	3	-3	nt	nt	nt
CCOC(=O)C1=C(C)N=c2s/c(=C\c3cc(OC)c(OC)c(OC)c3)c(=O)n2C1/C=C/c1ccccc1 (stereo unspecified)	3	-6	10	0	-2	6	nt	nt	nt
COc1ccc(N(CC(=O)Nc2cc(C)ccc2C)S(=O)(=O)c2c(C)[nH]c(=O)[nH]c2=O)cc1	1	0	1	-5	-1	14	nt	nt	nt
COc1ccc(C(=O)N[C@@H]2CC[C@@]34CCCN3C(=O)CCC[C@H]4[C@H]2C)cc1	1	-1	nt	5	nt	nt	nt	nt	nt
Nn1c(SCC(=O)Nc2nccs2)nnc1-c1cc(-c2ccc(Cl)cc2)n[nH]1	-2	0	nt	-1	nt	7	nt	nt	nt
Cc1ccc(-c2nnc(Nc3ccc4c(c3)OCO4)c3ccccc23)cc1S(=O)(=O)NCCO	-1	2	-7	2	-6	4	nt	nt	nt
CNC[C@H](O)c1ccc(O)c(O)c1	6	18*	-2	1	-9	5	1	-3	0
O=C(CSc1ncccn1)Nc1ncc(C(F)(F)F)cc1Cl	-1	82*	3	-1	-7	1	0	-1	4
Clc1cccc(-c2ccc(C=Nc3ccc(N4CCOCC4)cc3)o2)c1	-2	24*	9	-1	-1	-1	8	-40	9
COc1cc(NC(=O)c2cc(Cl)ccc2Cl)ccc1-c1cc2ccccc2oc1=O	-4	35*	-1	-4	7	6	1	-6	-3
CC(C)NC(=O)N(C)C[C@H]1Oc2c(NS(=O)(=O)c3ccccc3)cccc2C(=O)N([C@H](C)CO)C[C@@H]1C	-3	35*	-2	-2	-2	3	1	-4	1
O=S(=O)(c1ccc2c(c1)N(Cc1ccc(Cl)cc1)C1CCCN21)N1CCOCC1 (stereo unspecified)	8	23*	1	-3	3	7	-2	6	-2
COc1ccc(NC(=O)Nc2ccc(O)c3ccccc23)cc1	1	15*	nt	-8	-10	12	7	-24	8
COc1cc(C=c2c3ccccc3n3c2cc(-c2ccccc2)[n+]3C)cc(OC)c1OC	7	29*	6	-2	2	11	3	-10	48*
N#C/C(=C\c1ccc(O)c(O)c1)C(=O)N1CCCC1	-1	2	1	-6	0	1	nt	nt	nt
Cc1nc(C(=O)NCCCO)cc2c1[nH]c1ccccc12	2	27*	0	0	-16	3	-2	6	-1
Cc1ccc(Nc2c([N+](=O)[O-])c(=O)oc3ccccc23)cc1C	5	14*	6	7	0	13	3	-9	12
CCN(CC#CCC1(O)c2ccccc2-c2ccccc21)CCO	19	0	2	7	-10	-1	nt	nt	nt
COc1cc(/C=N/NC(=O)C(Cc2c[nH]c3ccccc23)NC(=O)OCC(C)C)cc([N+](=O)[O-])c1OCc1ccccc1 (stereo unspecified)	0	-3	-7	1	0	6	nt	nt	nt
SMILES	UHRF1 MBD2 ctr	LEDGF integ inh	CSN inh	MBD2 DNA inh	ATG4B inhibitor	rCAG RNA binder	IN multimer act	TRFRET interf	LEDGF integ conf
O=C(O)CCN1Cc2ccccc2C1=O	-2	0	0	0	8	0	nt	nt	nt
O=C1/C(=C\c2ccco2)SC(=S)N1C1CCS(=O)(=O)C1 (stereo unspecified)	54*	40*	23	13	2	31	6	-31	48*
NC[C@H](O)c1ccc(O)c(O)c1	5	15*	1	4	6	1	1	-7	-10
COCc1cc(=O)n2[nH]c(-c3ccco3)cc2n1	-2	-3	3	4	12	5	nt	nt	nt
COC(=O)c1ccc(S(=O)(=O)N2CCC(NC(=O)CCC3CCCC3)CC2)cc1	3	-1	nt	2	nt	0	nt	nt	nt
CC1C/C=C/C=C/C=C/C=C/C(O[C@@H]2O[C@H](C)[C@@H](O)[C@H](N)[C@@H]2O)CC2OC(O)(CC(O)CC3OC3/C=C/C(=O)O1)CC(O)C2C(=O)O (stereo partly specified)	10	21*	nt	4	nt	14	1	-4	35*
Cc1ccn2c(Cc3ccccc3)c(-c3ccc(Br)cc3)nc2c1	20	2	2	9	nt	3	nt	nt	nt
COc1ccc(-n2[nH]c(C)cc2=O)cc1	11	19*	1	3	-3	15	1	-2	1
CCOC(=O)c1c(C)c(C(=O)NC2CCCCCC2)c(C)n1C	-2	66*	4	1	-8	0	-1	3	5
COc1ccc(C(=O)N(c2ccc(OC)cc2)S(=O)(=O)c2cccs2)cc1	1	24*	-13	-8	-2	0	0	-2	-2
CCOC(=O)N1CCN(C(=O)c2ccc3nc4ccc(Cl)cc4c(=O)n3c2)CC1	1	18*	1	-4	-5	14	1	-3	0
COc1cc(C2OCC3C(c4ccc(OC5OC(CO)C(O)C(O)C5O)c(OC)c4)OCC23)ccc1O (stereo unspecified)	-1	32*	1	-4	-20	4	34*	-120	15*

Source: PubChem (several laboratories)
